Screening data (PubChem)
A selection: hits, their analogues and other compounds. The true share with any hit is near 1.9%.
Autophagy HCS: modulators of autophagy; 0.98% of 190,000 active; calls only at 10 µM (by protocol); MEF GFP-LC3 puncta imaging; test concentration mostly 10 µM; AID 463193;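 active means percentage of spot-positive cells more than 3 SD above its plate mean, without a fluorescence outlier flag or 80% toxicity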;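 further: spot-positive cell cutoff set from DMSO-treated cells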
MT stabilizer: stabilizes microtubules in HeLa cells. HeLa tubulin immunostaining HCS, 24 h; share of cells brighter than vehicle mean+2SD. % tubulin-high responders, % at 10 µM. 0.83% of 200,000 active;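 active means plate Z-score above 3 for both tubulin-high and condensed-nucleus cell shares, with cell loss under 80%, at 10 µM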;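 further: anti alpha tubulin signal scored within the nucleus-defined area of each cell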
Tb hexokinase: blocks Trypanosoma brucei hexokinase 1 activity; recombinant TbHK1, G6PDH-coupled NADH A340; inhibition, % at 10 µM; 0.11% of 220,000 active;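 active means inhibition of 50% or more in the single-dose primary screen; inactive means inhibition below 50%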
b-catenin transl: beta-catenin nuclear translocation modulation; HeLa beta-catenin nuclear translocation, immunofluorescence imaging; nuclear translocation activity, % at 5 µM; 0.3% of 190,000 active;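 active means nuclear translocation activity above 50% at 5 µM, with a well cell count of 50 or more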;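 further: per-cell ratio of nuclear to cytoplasmic median beta-catenin stain intensity; plate controls were DMSO negative control for no effect and GSK-3 inhibitor IX positive control for full effect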
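Technique: fluorescence imaging of beta-catenin antibody stain plus DAPI / Material: human HeLa cell line / Incubation: compound treatment 24 h, 37°C, 5% CO2 / Read-out basis: % activation of per-cell nuclear versus cytoplasmic median beta-catenin signal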
Ins promoter up: MIN6 insulin promoter up-regulation. MIN6 insulin promoter-GFP reporter, high-content imaging; active compounds read high. z-score at 5 µM. 0.3% of 190,000 active;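 active means z-score above 3 at 5 µM with at least 500 cells counted in the well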
* hit, by the source's call; i = inactive; / = not tested or not shown; + = active, no number.

SMILES	Autophagy HCS	MT stabilizer	Tb hexokinase	b-catenin transl	Ins promoter up
Cc1ccc(Nc2nnc(SCC(=O)N(C)C3CCS(=O)(=O)C3)s2)cc1 (configuration not stated)	i	3	-3	-1	-0.06
CCc1ccc(/C=C2\Oc3c(ccc(O)c3CN3CCN(CCO)CC3)C2=O)cc1	/	/	-37	1	-0.02
COc1ccc(NS(=O)(=O)c2cc(NC(=O)c3ccco3)ccc2N2CCCC2)cc1	i	15*	-7	2	-1.4
COc1ccc(CNC(=O)c2noc3c2CCCCC3)cc1	i	2	-4	0	-0.08
Cc1ccc(/C=C2/NC(=O)N(Cc3ccccc3)C2=O)s1	i	2	-1	2	0.76
Cc1cc(=O)[nH]c(SCC(=O)Nc2ccccc2C#N)c1C#N	i	44*	-6	0	/
O=C(c1ccccc1)c1cc([N+](=O)[O-])ccc1N1CCOCC1	i	10	-18	178*	-0.61
COc1ccc(OC)c(NC(=O)c2sc3nc(Cc4ccccc4)cc(C(F)(F)F)c3c2N)c1	+	4	-20	-5	1.2
CCCCOc1ccc(Br)cc1/C(C)=N/NC1=NCCN1	+	8	4	52*	/
COc1ccc(Nc2nc(-c3c(C)nc4ncccn34)cs2)cc1	i	14*	-2	56*	-0.72
CCN(C(=O)CSc1nnc(Nc2ccccc2)s1)C1CCS(=O)(=O)C1 (configuration not stated)	+	3	-6	-2	-0.16
CC(NC1CCCC1)c1ccccc1 (configuration not stated)	i	3	-3	-2	0.05
CCS(=O)(=O)c1ccc2oc(SCC(=O)NC3CCCC(C)C3C)nc2c1 (configuration not stated)	i	2	-3	-2	4.3*
NS(=O)(=O)c1cccc(NC(=O)CSc2nc3ccccc3c(=O)n2CCCN2CCOCC2)c1	+	4	-3	2	0.17
O=C(Nc1ccc(O)cc1)c1cccc(Oc2ccc([N+](=O)[O-])cc2)c1	i	37*	-3	6	1.1
COc1ccc(OC)c(CNC(=O)C2CCN(S(C)(=O)=O)CC2)c1	i	2	-2	1	-0.2
CCOC(=O)c1cnc(SC)nc1Oc1cccc(NS(=O)(=O)c2ccc(Cl)cc2)c1	i	32*	-14	-2	-0.53
Cc1ccc(N)c(C(O)(C(F)(F)F)C(F)(F)F)c1	+	3	0	/	0.61
Cc1ccc2cc(CN(CC3CCCO3)C(=S)Nc3ccccc3)c(=O)[nH]c2c1C (configuration not stated)	i	11	-20	33	-1.5
Cc1nc2c3ccccc3n(CCN3CCCCC3)c2s1	i	4	6	-4	/
Cc1ccc(NC(=S)NNC(=S)Nc2ccc(C)cc2C)cc1	i	9.8*	-8	52*	-0.82
COc1ccc([N+](=O)[O-])cc1COc1cc(C)cc2oc(=O)cc(-c3ccccc3)c12	i	18*	-9	-5	-0.64
CNC(=S)N1N=C(c2ccc(C)cc2)CC1c1ccc(OC)cc1 (configuration not stated)	i	1	-18	-2	-0.63
COCCOC(=O)C1=C(C)NC(SCC(=O)NC(C)(C)C)=C(C#N)C1c1ccco1 (configuration not stated)	i	4	-10	0	-0.79
FC(F)(F)c1ccccc1NC(=S)N1CCc2ccccc2C1	+	3	4	-6	-2.2
SMILES	Autophagy HCS	MT stabilizer	Tb hexokinase	b-catenin transl	Ins promoter up
COc1ccc(/C=N/Nc2ccc([N+](=O)[O-])cc2S(=O)(=O)N2CCN(C)CC2)cc1	+	2	-12	-3	0.19
CCOC(=O)c1oc2ccccc2c1NC(=O)c1cccc(OC)c1OC	i	34*	-3	-1	-0.15
COC(=O)CCC(=O)NC(=S)Nc1ccccc1F	i	4	0	0	0.18
COc1cc2c(cc1O)CC[C@@H]1[C@@H]2CC[C@]2(C)[C@@H](O)CC[C@@H]12	/	/	/	20	-0.38
COC(CN1C(=O)C(=O)/C(=C(/O)c2ccccc2)C1c1ccccn1)OC (configuration not stated)	i	2	-31	-2	-0.49
COc1cccc(C(=O)Nc2ccc(-c3nc4ccccc4o3)c(O)c2)c1	i	13	-11	-1	-0.51
Cc1cc(NCCCn2ccnc2)n2nc(C)c(-c3ccccc3)c2n1	i	6	-13	-2	/
O=C(C[n+]1ccc2ccccc2c1)c1cccc2ccccc12	i	2	-5	2	0.09
Cc1cccc2cc3c(N)c(C(=O)N4CCc5ccccc54)sc3nc12	+	12*	-13	12	4.4*
Cc1sc2ncnc(N=Nc3c(O)[nH]c4ccccc34)c2c1C	i	2	-19	/	0.2
Cc1cc(NC(=O)CSc2nnc(-c3ccccc3)c(-c3ccccc3)n2)no1	i	22*	-3	2	/
O=C(C1=C[C@@H](c2ccccc2)C[C@@H](OCc2ccc(CO)cc2)O1)N1CCN(Cc2ccc3c(c2)OCO3)CC1	i	13*	-14	14	-1.1
O=C(O)Cn1cc(/C=c2/sc3nc4ccccc4n3c2=O)c2ccccc21	i	2	34	/	0.35
O=C(NNc1nc(Nc2ccccc2)nc(N2CCOCC2)n1)Nc1ccc(Cl)cc1	i	3	-3	1	0.39
CCN1/C(=C/c2ccc3cccc(C)c3[n+]2CC)Sc2ccccc21	+	7	-8	/	/
Cc1ccc(Cc2cnc(NC(=O)/C(C#N)=C/c3ccc(-c4ccccc4[N+](=O)[O-])o3)s2)cc1	+	8	-9	-2	-0.81
CN1CCCN(Cc2nc(-c3cccc(C(F)(F)F)c3)no2)CC1	i	3	9	0	-1.4
Cc1ccc(NC(=O)c2ccc(Cl)cc2Cl)cc1O	/	/	1	0	-0.14
O=C(CCCn1c(=S)[nH]c2ccccc2c1=O)NCCSCc1ccccc1	i	1	2	1	-0.52
O=C(Nc1ccc(OC(F)F)c(Cl)c1)Nc1ccc2c(c1)OCO2	i	3	2	0	0.15
Cc1cc(Br)ccc1NC(=O)CN1C(=S)NC(C)(C)CC1C (configuration not stated)	i	4	10	-5	0.92
CN1CCN(c2ccc(-c3ccc4ccccc4n3)cc2)CC1	+	3	-15	14	2
O=C(c1ccccc1F)c1cc2c(cc1[N+](=O)[O-])OCCO2	i	2	-2	1	0.11
Cc1nn(-c2ccc(F)cc2)c(Cl)c1/C=C1\C(=O)Nc2ccccc21	i	22*	-5	1	0.14
Cc1cc(C(=O)N/N=C/c2c(C)nn(-c3ccccc3)c2C)c(C)o1	/	/	-7	0	/
Cc1cc(NC(=O)c2ccc(S(=O)(=O)N3CCCC3)cc2)nc2c1c(=O)oc1ccccc12	+	3	-9	0	/
CCOC(=O)c1cc(CC)sc1NC(=O)c1cc([N+](=O)[O-])ccc1N1CCOCC1	+	14	-19	59*	-0.43
COC(=O)c1ccc(-c2nc3ccc(C)cc3o2)cc1	i	52*	-9	0	1.2
Cc1nc(S(=O)(=O)Nc2ccccc2C(=O)NCC2CC2)cn1C	/	/	-4	0	-0.85
COc1cccc(N(C(=O)c2ccco2)C(C(=O)NC2CCCC2)c2cccnc2)c1 (configuration not stated)	i	1	3	-4	0.9
